Measurements pooled from the literature.
Each line is one published result; the experiments were not run side by side. ≈ marks a conversion by molar mass, not a printed value.

| Compound | tested on | assay | test system | conditions | measurement | value |
| --- | --- | --- | --- | --- | --- | --- |
| CN(C)[C@@H]1C(O)=C(C(N)=O)C(=O)[C@@]2(O)C(O)=C3C(=O)c4c(O)c(N)nc(Cl)c4C[C@H]3C[C@@H]12 | Enterobacter cloacae | microbial growth, broth dilution | ATCC13047 | – | MIC | 1 µg/mL (≈ 2.15 µM) |
| CC(=O)O[C@H]1C(=O)[C@@]2(C)[C@H]([C@H](OC(=O)c3ccccc3)[C@]3(O)C[C@H](OC(=O)[C@H](O)[C@@H](NC(=O)c4ccccc4)c4ccccc4)C(C)=C1C3(C)C)[C@]1(OC(C)=O)CO[C@@H]1C[C@@H]2O | human Rhabdomyosarcoma cell | cell growth or viability, MTT | – | 48 h | IC50 | 6.13 µM |
| CC1(C)S[C@@H]2[C@H](NC(=O)[C@H](N)c3ccccc3)C(=O)N2[C@H]1C(=O)O | Enterococcus gallinarum | microbial growth, broth dilution | GALLINARUM | – | MIC | 8 µg/mL (≈ 22.9 µM) |
| Cc1cc(Nc2ncc(Cl)c(Nc3ccccc3S(=O)(=O)C(C)C)n2)c(OC(C)C)cc1C1CCNCC1 | NCI-H3122 | cell growth or viability, MTT | – | 10 µg/mL, 72 h | inhibition | 93% |
| O=C(O)c1cn(C2CC2)c2cc(N3CCNCC3)c(F)cc2c1=O | Serratia marcescens | microbial growth | DSM30121 | – | MIC | 0.5 µg/mL (≈ 1.51 µM) |
| C[C@@H](Oc1cc(-c2cnn(C3CCNCC3)c2)cnc1N)c1c(Cl)ccc(F)c1Cl | NCI-H3122 | cell growth or viability, MTT | – | 5 µg/mL, 72 h | inhibition | 85.8% |
| CN(C)[C@@H]1C(O)=C(C(N)=O)C(=O)[C@@]2(O)C(O)=C3C(=O)c4c(O)c(-c5ccccc5)nc(Cl)c4C[C@H]3C[C@@H]12.Cl | Enterobacter cloacae | microbial growth, broth dilution | ATCC13047 | – | MIC | > 32 µg/mL |
| C=CCn1c(-c2ccc([N+](=O)[O-])cc2)nc2ccccc21 | human Rhabdomyosarcoma cell | cell growth or viability, MTT | – | – | IC50 | 32.6 µM |
| CC(C)CCNc1nc(Cl)c2c(c1O)C(=O)C1=C(O)[C@]3(O)C(=O)C(C(N)=O)=C(O)[C@@H](N(C)C)[C@@H]3C[C@@H]1C2.Cl.Cl.Cl | Enterobacter cloacae | microbial growth, broth dilution | ATCC13047 | – | MIC | > 32 µg/mL |
| Cc1ccc2nc(-c3ccc(Cl)cc3)[nH]c2c1 | human Rhabdomyosarcoma cell | cell growth or viability, MTT | – | 48 h | IC50 | 48.3 µM |
